Experiment [1] has as its target T1, Melanocortin receptor 4 (Homo sapiens, UniProt P32245). The experiment can be described thus: Agonist activity at human melanocortin 4 receptor expressed in HEK293 cells assessed as cAMP accumulation at 10 uM realtive to MT2. The class given is functional, cell-based. The method in brief: (§1)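 cAMP accumulation assay in stably transfected HEK293 cells: 0.5 mM IBMX preincubation, 3 min ligand exposure at 37 °C, [3H]cAMP/PKA binding read-out against a standard curve. The cAMP produced at 10 μM ligand is expressed as percent of that produced by 10 μM MT-II (% max effect).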
A general note: Cyclic AMP is a second messenger, typically raised through Gs and lowered through Gi signalling.

The target in experiment [2] is T2, Melanocortin receptor 3 (Homo sapiens, UniProt P41968). The experiment can be described thus: Agonist activity at human melanocortin 3 receptor expressed in HEK293 cells assessed as cAMP accumulation at 10 uM realtive to MT2. It counts as functional, cell-based. The method in brief:
as §1

For experiment [3], the target named is T3, Melanocortin receptor 5 (Homo sapiens, UniProt P33032). The experiment can be described thus: Agonist activity at human melanocortin 5 receptor expressed in HEK293 cells assessed as cAMP accumulation at 10 uM realtive to MT2. The class given is functional, cell-based. The method in brief: as §1
Experiment [4] has as its target T4, Melanocyte-stimulating hormone receptor (Homo sapiens, UniProt Q01726). In words: Agonist activity at human melanocortin 1 receptor expressed in HEK293 cells assessed as cAMP accumulation at 10 uM realtive to MT2. The class given is functional, cell-based. The method in brief: as §1
Target sequence in this assay (Q01726 whole entry, looked up): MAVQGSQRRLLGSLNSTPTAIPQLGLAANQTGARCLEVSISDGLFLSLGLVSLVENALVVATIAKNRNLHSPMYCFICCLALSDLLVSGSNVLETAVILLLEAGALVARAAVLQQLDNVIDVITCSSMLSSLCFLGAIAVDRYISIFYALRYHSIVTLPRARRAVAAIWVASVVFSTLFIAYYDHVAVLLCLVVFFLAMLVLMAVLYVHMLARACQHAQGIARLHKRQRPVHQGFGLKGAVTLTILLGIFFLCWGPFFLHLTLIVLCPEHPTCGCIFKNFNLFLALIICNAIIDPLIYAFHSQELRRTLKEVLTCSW
Experiment [5] deals with T3, Melanocortin receptor 5. The experiment can be described thus: Agonist activity at human melanocortin 5 receptor expressed in HEK293 cells assessed as cAMP accumulation at 10 uM. The class given is functional, cell-based. The method in brief: as §1
Experiment [6] concerns the target T1, Melanocortin receptor 4. In words: Displacement of [125I]-[Nle4, D-Phe7]alpha-MSH from human melanocortin 4 receptor expressed in HEK293 cells at 10 uM. The class given is cell-based. In general terms: In a radioligand displacement assay an active substance lowers the binding of a labelled ligand.
Experiment [7] has as its target T2, Melanocortin receptor 3. The experiment can be described thus: Displacement of [125I]-[Nle4, D-Phe7]alpha-MSH from human melanocortin 3 receptor expressed in HEK293 cells at 10 uM. It counts as cell-based.
Experiment [8] deals with T4, Melanocyte-stimulating hormone receptor. The experiment can be described thus: Agonist activity at human melanocortin 1 receptor expressed in HEK293 cells assessed as cAMP accumulation at 10 uM. It counts as functional, cell-based. The method in brief:
as §1
Target sequence in this assay (Q01726 whole entry, looked up): as above

Experiment [9] has as its target T2, Melanocortin receptor 3. The experiment can be described thus: Agonist activity at human melanocortin 3 receptor expressed in HEK293 cells assessed as cAMP accumulation at 10 uM. The class given is functional, cell-based. The method in brief:
as §1

Experiment [10] concerns the target T4, Melanocyte-stimulating hormone receptor. The experiment can be described thus: Displacement of [125I]-[Nle4, D-Phe7]alpha-MSH from human melanocortin 1 receptor expressed in HEK293 cells. The class given is cell-based. The method in brief: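 Whole HEK293 cells stably expressing each hMCR, seeded 48 h before assay (50000 cells/well), washed in MEM with 25 mM bicarbonate. Cells incubated 40 min at 37 °C with unlabeled peptide plus [125I]-NDP-α-MSH (33.06 pM, 20000 cpm/well) in MEM, 25 mM HEPES pH 7.4, 0.2% BSA, 1 mM 1,10-phenanthroline, leupeptin, bacitracin. Cells washed, lysed with NaOH/Triton X-100, and gamma-counted. IC50 by nonlinear fit, two experiments in triplicate […].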
Target sequence in this assay (Q01726 whole entry): as the sequence (Q01726 whole entry, looked up) above

Experiment [11] deals with T3, Melanocortin receptor 5. The experiment can be described thus: Displacement of [125I]-[Nle4, D-Phe7]alpha-MSH from human melanocortin 5 receptor expressed in HEK293 cells at 10 uM. It counts as cell-based.
Experiment [12] concerns the target T1, Melanocortin receptor 4. In words: Agonist activity at human melanocortin 4 receptor expressed in HEK293 cells assessed as cAMP accumulation at 10 uM. It counts as functional, cell-based. The method in brief:
as §1

Active and inactive are the calls of the source. The calls are words filed in the database; no cut-off is given here. Bounds are passed on as bounds.

From ChEMBL document CHEMBL1150264, “Design and microwave-assisted synthesis of novel macrocyclic peptides active at melanocortin receptors: discovery of potent and selective hMC5R receptor antagonists” (J Med Chem, 2008) come the findings set out here.

T3 sequence (P33032 whole entry): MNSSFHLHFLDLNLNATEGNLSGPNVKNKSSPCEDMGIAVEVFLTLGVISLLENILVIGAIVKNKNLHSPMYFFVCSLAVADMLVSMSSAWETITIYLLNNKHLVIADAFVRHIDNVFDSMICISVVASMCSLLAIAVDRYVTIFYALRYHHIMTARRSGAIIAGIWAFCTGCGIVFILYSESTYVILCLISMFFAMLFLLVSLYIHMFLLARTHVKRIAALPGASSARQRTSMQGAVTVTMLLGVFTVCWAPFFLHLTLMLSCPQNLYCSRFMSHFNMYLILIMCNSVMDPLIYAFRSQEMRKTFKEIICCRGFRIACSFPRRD
T1 sequence (P32245 whole entry): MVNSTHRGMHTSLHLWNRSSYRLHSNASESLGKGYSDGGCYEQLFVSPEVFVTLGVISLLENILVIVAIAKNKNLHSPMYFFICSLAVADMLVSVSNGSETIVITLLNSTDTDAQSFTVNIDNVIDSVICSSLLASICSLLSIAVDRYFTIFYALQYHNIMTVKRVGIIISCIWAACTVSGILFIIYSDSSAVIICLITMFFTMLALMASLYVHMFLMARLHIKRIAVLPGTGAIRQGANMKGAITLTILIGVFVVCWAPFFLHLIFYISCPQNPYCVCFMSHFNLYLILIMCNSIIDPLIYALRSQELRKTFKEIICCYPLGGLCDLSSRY
T2 sequence (P41968 whole entry): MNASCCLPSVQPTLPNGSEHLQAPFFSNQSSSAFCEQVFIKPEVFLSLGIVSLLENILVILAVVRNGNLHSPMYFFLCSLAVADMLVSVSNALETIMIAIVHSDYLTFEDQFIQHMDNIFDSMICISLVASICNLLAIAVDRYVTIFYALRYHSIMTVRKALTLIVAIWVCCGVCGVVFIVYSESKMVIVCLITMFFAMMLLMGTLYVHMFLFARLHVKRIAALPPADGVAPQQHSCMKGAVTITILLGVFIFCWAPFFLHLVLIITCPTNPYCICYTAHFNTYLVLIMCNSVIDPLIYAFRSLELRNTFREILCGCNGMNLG

On to `N=C(N)NCCC[C@@H]1NC(=O)[C@@H](Cc2ccccc2)NC(=O)[C@H](Cc2cnc[nH]2)NC(=O)c2cc([N+](=O)[O-])ccc2SC[C@@H](C(N)=O)NC(=O)[C@H](Cc2c[nH]c3ccccc23)NC1=O`, for which the Activity in experiment [1], in [2], in experiment [3] and in experiment [4] was 100% throughout.

As a reminder, the IC50 is the point on the concentration scale where inhibition reaches its midpoint. With `N=C(N)NCCC[C@@H]1NC(=O)[C@@H](Cc2ccccc2)NC(=O)[C@H]2CCCN2C(=O)c2cc([N+](=O)[O-])ccc2SC[C@@H](C(N)=O)NC(=O)[C@H](Cc2c[nH]c3ccccc23)NC1=O`, the outcome in experiment [5], in experiment [6], in experiment [7], in [8], in experiment [9] and in experiment [11] was inactive. The outcome in [12] was inactive. Besides, the Activity in [1], in [2], in experiment [3] and in [4] was 0% in each case. The half-inhibitory concentration (IC50) in experiment [10] (hek293) is > 1.5 µM.

Consider `N=C(N)NCCC[C@@H]1NC(=O)[C@@H](Cc2ccc3ccccc3c2)NC(=O)[C@H](Cc2cnc[nH]2)NC(=O)c2cc([N+](=O)[O-])ccc2SC[C@@H](C(N)=O)NC(=O)[C@H](Cc2c[nH]c3ccccc23)NC1=O`, for which the result in experiment [5], in experiment [6], in [9] and in experiment [12] was inactive. In addition, the Activity in [1] was 0%; in [2], 0%; in [3], 0%; in experiment [4], > 100%.

As to `N=C(N)NCCC[C@@H]1NC(=O)[C@@H](Cc2ccccc2)NC(=O)[C@H](Cc2cnc[nH]2)NC(=O)c2cc([N+](=O)[O-])ccc2SC[C@@H](C(N)=O)NC(=O)[C@H](Cc2ccccc2)NC1=O`, the result in experiment [5], in experiment [6], in experiment [7], in [8], in experiment [9] and in experiment [11] was inactive. Besides, the result in experiment [12] was inactive. Moreover, the Activity in [1], in experiment [2], in [3] and in [4] was 0% each time. The IC50 in experiment [10] is > 1 µM.

Consider `N=C(N)NCCC[C@@H]1NC(=O)[C@H](Cc2ccc(N)cc2)NC(=O)[C@H](Cc2cnc[nH]2)NC(=O)c2cc([N+](=O)[O-])ccc2SC[C@@H](C(N)=O)NC(=O)[C@H](Cc2c[nH]c3ccccc23)NC1=O`, for which the result in [5], in [6], in experiment [11] and in experiment [12] was inactive. Moreover, the Activity worked out at 0% in [1], 5% in [2], 0% in experiment [3] and 9% in experiment [4].

Take `N=C(N)NCCC[C@@H]1NC(=O)[C@@H](Cc2ccccc2)NC(=O)[C@H](Cc2cnc[nH]2)NC(=O)c2cc([N+](=O)[O-])ccc2SC[C@@H](C(N)=O)NC(=O)[C@H](Cc2ccc3ccccc3c2)NC1=O`: the outcome in [5] and in [12] was inactive. Also, the Activity was 3% in experiment [1], > 100% in [2], 0% in experiment [3] and 110% in [4].
